Usually IC50 stands for the concentration at which inhibition is half-maximal. Usually inhibition stands for the change of the read-out against control, counted positive when it falls.

In ChEMBL document CHEMBL1143908, “Functionalized chalcones as selective inhibitors of P-glycoprotein and breast cancer resistance protein” (Bioorg Med Chem, 2008) one finds Activity, IC50 and inhibition data, which are given here for 27 compounds.

Data set [1] deals with T1, ATP-dependent translocase ABCB1 (Homo sapiens, UniProt P08183). Briefly: Inhibition of human multidrug resistant gene Pgp expressed in MDCK2 cells assessed as calcein-AM accumulation at 10 uM after 40 mins. Format: cell-based. Also on record: scale not given: the % may be the effect or the level left. Conditions: mdck-ii; call rule not given here.
Data set [2] has as its target T2, Broad substrate specificity ATP-binding cassette transporter ABCG2 (Homo sapiens, UniProt Q9UNQ0).
T2 sequence (Q9UNQ0 whole entry): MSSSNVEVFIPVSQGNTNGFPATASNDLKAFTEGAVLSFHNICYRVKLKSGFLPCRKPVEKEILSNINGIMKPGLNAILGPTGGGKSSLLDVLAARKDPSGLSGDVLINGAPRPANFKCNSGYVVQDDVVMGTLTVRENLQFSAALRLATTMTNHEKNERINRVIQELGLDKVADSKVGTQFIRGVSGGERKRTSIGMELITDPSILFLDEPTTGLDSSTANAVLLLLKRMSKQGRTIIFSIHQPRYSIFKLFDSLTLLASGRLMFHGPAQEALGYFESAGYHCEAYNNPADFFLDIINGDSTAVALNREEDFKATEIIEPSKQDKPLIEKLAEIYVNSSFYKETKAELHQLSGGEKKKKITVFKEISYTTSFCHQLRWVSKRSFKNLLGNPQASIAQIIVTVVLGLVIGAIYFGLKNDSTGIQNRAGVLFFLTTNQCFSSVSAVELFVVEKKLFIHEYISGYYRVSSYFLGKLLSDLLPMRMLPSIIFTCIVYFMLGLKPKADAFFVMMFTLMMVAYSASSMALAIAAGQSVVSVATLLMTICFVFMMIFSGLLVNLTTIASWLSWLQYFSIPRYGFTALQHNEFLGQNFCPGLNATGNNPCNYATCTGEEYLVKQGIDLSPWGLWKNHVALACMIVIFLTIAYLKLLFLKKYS
In words: Inhibition of human BCRP mediated mitoxantrone accumulation in mitoxantrone resistant MCF7 cells at 5 uM by flow cytometry. It is filed as cell-based. Further details: scale not given: the % may be the effect or the level left. The note with it: mcf7, 5 µM. The method, boiled down:
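MCF-7/MX cells (selected in 250 nM mitoxantrone) trypsinized and resuspended at ~10^6 cells/ml in serum-free RPMI. Preincubated 15 min at 37 °C with compound (5 uM final) or vehicle (0.5% DMSO), then mitoxantrone 3 uM final added for 30 min. Stopped with ice-cold PBS and washed. Read by flow cytometry (488 nm excitation, 670 nm bandpass) as % area right of a marker set on MCF-7/WT autofluorescence (<5%). n = 4; FTC 10 uM as positive control.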

Data set [3] has as its target T1, ATP-dependent translocase ABCB1. Briefly: Inhibition of human wild type gene Pgp expressed in MDCK2 cells assessed as calcein-AM accumulation at 1 uM. It is filed as cell-based. Conditions: mdck-ii. The method, boiled down: (§1)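 MDCKII/WT or human MDR1-transfected MDCKII/MDR1 cells (passages 8-17) seeded at 5.0 x 10^4 cells/well and cultured 24 h. Washed, then preincubated 30 min at 37 °C with compound in DMSO-HBSS (≤1% DMSO). Calcein-AM added to 2 uM final, and fluorescence (ex 485/em 535 nm) read every 10 min over 40 min. Accumulation taken at 40 min relative to untreated MDCKII/MDR1, or scaled to the WT-minus-MDR1 fluorescence difference.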

Data set [4] deals with MCF7. In words: Antiproliferative activity against adriamycin resistant human MCF7 cells after 72 hrs by MTT assay. It is filed as functional, cell-based. Conditions: MCF7, 72 h. The method, boiled down: (§2)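 MCF-7/WT and MCF-7/Adr cells (Adr line kept in medium with 10 uM doxorubicin; RPMI 1640, 10% FBS) exposed to compound for 72 h. MTT then added for 3 h, cells washed with PBS, and formazan dissolved in DMSO. Absorbance read at 590 nm, 3 determinations per concentration, IC50 derived from the concentration-response curve.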

Data set [5] addresses T1, ATP-dependent translocase ABCB1. Briefly: Inhibition of human multidrug resistant gene Pgp expressed in MDCK2 cells assessed as calcein-AM accumulation at 1 uM. Format: cell-based. Conditions: mdck-ii. The method, boiled down: as §1
In data set [6] the test system is MCF7. In words: Antiproliferative activity against wild type human MCF7 cells after 72 hrs by MTT assay. It is filed as functional, cell-based. The note with it: MCF7, 72 h. The method, boiled down: as §2
Background: Formazan colour is commonly taken as a measure of viable cells.

Data set [7] deals with P-gp (ABCB1), wild type (Homo sapiens, UniProt P08183). Briefly: Inhibition of human wild type Pgp expressed in MDCK2 cells assessed as calcein-AM accumulation at 50 uM after 40 mins. Format: cell-based, MDCK-II. The note with it: MDCK2 cells expressing human wild type Pgp, probe calcein-AM. The method, boiled down: as §1
Data set [8] concerns the target T2, Broad substrate specificity ATP-binding cassette transporter ABCG2. Briefly: Inhibition of human BCRP mediated mitoxantrone accumulation in mitoxantrone resistant MCF7 cells at 10 uM by flow cytometry. It is filed as cell-based. Also on record: scale not given: the % may be the effect or the level left. Conditions: mcf7, 10 µM. The method, boiled down: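 MCF-7/MX cells are maintained in 250 nM mitoxantrone, then trypsinized, washed in ice-cold PBS and resuspended in serum-free RPMI 1640. They are pre-incubated 15 min at 37 °C with compound or vehicle (0.5% v/v DMSO), then exposed to mitoxantrone (3 uM final) for 30 min. Uptake is stopped with ice-cold PBS and cells are washed. Flow cytometry uses 488 nm excitation and a 670 nm filter. The read-out is % area beyond a marker set on MCF-7/WT autofluorescence (<5%).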
On the technique in general: A flow cytometer gives signals particle by particle.

For data set [9] the target is unchanged. Briefly: Inhibition of human BCRP mediated mitoxantrone accumulation in wild type MCF7 cells at 5 uM by flow cytometry. The note with it: mcf7, 5 µM. It is filed as cell-based. Further details: scale not given: the % may be the effect or the level left.

T1 sequence (P08183 whole entry): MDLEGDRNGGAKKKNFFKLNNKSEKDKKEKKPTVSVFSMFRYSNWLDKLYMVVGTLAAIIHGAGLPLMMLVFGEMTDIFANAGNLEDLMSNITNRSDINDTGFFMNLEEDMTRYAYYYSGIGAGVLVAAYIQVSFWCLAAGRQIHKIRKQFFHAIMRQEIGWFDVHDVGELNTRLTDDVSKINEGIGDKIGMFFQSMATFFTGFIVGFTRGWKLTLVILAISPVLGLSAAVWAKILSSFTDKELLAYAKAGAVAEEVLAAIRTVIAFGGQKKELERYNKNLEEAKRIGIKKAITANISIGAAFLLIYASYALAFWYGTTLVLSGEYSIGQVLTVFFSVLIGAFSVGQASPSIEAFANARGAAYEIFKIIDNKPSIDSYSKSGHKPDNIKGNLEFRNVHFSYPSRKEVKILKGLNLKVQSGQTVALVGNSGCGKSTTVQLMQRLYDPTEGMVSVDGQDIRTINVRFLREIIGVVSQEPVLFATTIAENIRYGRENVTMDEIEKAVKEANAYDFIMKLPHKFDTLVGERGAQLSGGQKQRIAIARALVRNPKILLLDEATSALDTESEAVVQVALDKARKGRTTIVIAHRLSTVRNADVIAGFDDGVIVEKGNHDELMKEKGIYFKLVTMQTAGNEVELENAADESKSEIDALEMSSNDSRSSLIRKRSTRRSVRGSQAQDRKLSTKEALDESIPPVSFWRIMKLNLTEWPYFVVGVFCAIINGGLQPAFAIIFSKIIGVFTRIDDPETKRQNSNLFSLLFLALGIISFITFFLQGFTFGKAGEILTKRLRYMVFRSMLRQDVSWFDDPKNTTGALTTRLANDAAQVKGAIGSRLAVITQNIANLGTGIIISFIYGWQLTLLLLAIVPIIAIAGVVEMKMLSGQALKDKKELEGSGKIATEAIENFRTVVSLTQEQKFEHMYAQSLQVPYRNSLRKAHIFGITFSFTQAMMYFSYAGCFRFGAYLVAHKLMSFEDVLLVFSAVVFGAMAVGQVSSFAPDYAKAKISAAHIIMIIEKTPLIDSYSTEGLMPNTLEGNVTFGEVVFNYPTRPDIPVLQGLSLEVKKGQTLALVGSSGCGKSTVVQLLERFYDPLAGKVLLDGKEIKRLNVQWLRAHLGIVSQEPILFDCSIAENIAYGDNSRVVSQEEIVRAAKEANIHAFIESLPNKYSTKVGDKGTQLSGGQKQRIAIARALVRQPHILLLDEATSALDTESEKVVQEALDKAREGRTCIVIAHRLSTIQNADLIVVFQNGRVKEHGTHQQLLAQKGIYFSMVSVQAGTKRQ
Sequence of P-gp (ABCB1), wild type (P08183 whole entry): as above

Turning to `COc1ccc(/C=C/C(=O)c2ccc(OC)c(OC)c2OC)c(OC)c1`, the Activity in data set [1] is 174%.

As to `COc1ccc(C(=O)/C=C/c2ccc(Cl)cc2)c(OC)c1`, the Activity in data set [2] is reported as 348.6%; in data set [1], 101%. `COc1ccc(/C=C/C(=O)c2ccc(OC)cc2OC)c(OC)c1`: in [1], the Activity is 172%. Regarding `COc1ccc(C(=O)/C=C/c2ccc(N3CCN(C)CC3)cc2)c(OC)c1`, in [1], the Activity is recorded as 159%.

On to `COc1ccc(/C=C/C(=O)c2ccc(N3CCNCC3)cc2)c(OC)c1`, for which the Activity entry in data set [3] was “Active”; in data set [2] it was 188.4%; in data set [5] it was “Active”; in [1] it was 216%. In data set [4], this compound yielded an IC50 of 21.5 µM. Regarding `COc1cc(OC)c(C2CCN(C)CC2)cc1C(=O)/C=C/c1ccncc1`, the Activity in data set [1] is recorded as 117%. Still for that read-out and setting: under `O=C(/C=C/c1ccccc1Cl)c1ccc(N2CCNCC2)cc1` stands 139%. Consider `COc1cc(OC)c(C2CCN(C)CC2)cc1C(=O)/C=C/c1cccnc1`, for which the Activity in [1] is 170%.

Regarding `O=C(/C=C/c1ccc(Cl)cc1)c1ccc(N2CCCCC2)cc1`, the Activity in [1] is 103%. Still for that read-out and setting: for `COc1cc(OC)c(N2CCN(C)CC2)cc1C(=O)/C=C/c1ccc(N2CCN(C)CC2)cc1` the value was 107%. Consider `COc1cc(OC)c(C2CCN(C)CC2)cc1C(=O)/C=C/c1ccccn1`, for which the Activity in data set [1] is recorded as 164%. Consider `COc1ccc(C2CCN(C)CC2)cc1C(=O)/C=C/c1ccccc1`, for which, in [1], the Activity was 178%. On to `CCN1CCC(c2cc(C(=O)/C=C/c3ccccc3Cl)c(OC)cc2OC)CC1`, for which the IC50 turned out to be 2.6 µM in [6] and 3.6 µM in [4]. The Activity entry in data set [3] is “Active”; in [5], “Active”; in [1] it was 280%. In [7], the inhibition at 40 min, 50 µM was more than 100%. Regarding `CCN1CCC(c2cc(C(=O)/C=C/c3ccccc3)c(OC)cc2OC)CC1`, the IC50 was found to be 4.8 µM in [6] and 6.1 µM in data set [4]. Moreover, the Activity entry in data set [3] is “Active”; in [5] it was “Active”; in [1] it was 256%.

With `CCN1CCC(c2cc(C(=O)/C=C/c3ccc(Cl)cc3)c(OC)cc2OC)CC1`, in data set [1], the Activity was 247%.

With `CCN1CCC(c2cc(C(=O)/C=C/c3ccc(N4CCN(C)CC4)cc3)c(OC)cc2OC)CC1`, the Activity in data set [1] is given as 120%. The same measure, in the same setting: under `CCN1CCC(c2cc(C(=O)/C=C/c3ccncc3)c(OC)cc2OC)CC1` stands 151%; under `COc1ccc(C(=O)/C=C/c2ccc(C(F)(F)F)cc2)c(OC)c1`, 103%. On the same count and under the same terms, under `COc1cc(OC)c(C2CCN(C)CC2)cc1C(=O)/C=C/c1ccc(N2CCN(C)CC2)cc1` stands 102%.

Regarding `COc1cc(OC)c(N2CCN(C)CC2)cc1C(=O)/C=C/c1ccccc1`, the Activity in data set [1] is 176%.

On to `O=C(/C=C/c1ccc(Cl)cc1)c1ccc(N2CCNCC2)cc1`, for which the Activity in [1] was 135%. On to `COc1cc(OC)c(C2CCN(C)CC2)c(O)c1C(=O)/C=C/c1ccc(N2CCN(C)CC2)cc1`, for which the Activity in [1] is 118%. Regarding `COc1ccc(/C=C/C(=O)c2ccc(N3CCCCC3)cc2)c(OC)c1`, the Activity in [1] was 178%. The same measure, in the same setting: under `COc1cc(OC)c(N2CCN(C)CC2)cc1C(=O)/C=C/c1ccccc1Cl` stands 222%; under `O=C(/C=C/c1ccccc1)c1ccc(N2CCCCC2)cc1`, 112%. Compound `COc1ccc2c3c([nH]c2c1)[C@H](C=C(C)C)N1C(=O)[C@@H]2CCCN2C(=O)[C@@H]1C3` [FUMITREMORGIN] yielded an Activity in data set [8] of 274.5%. In the case of `O=C1c2c(O)ccc(O)c2C(=O)c2c(NCCNCCO)ccc(NCCNCCO)c21` [MITOXANTRONE], in [9], the Activity is 439.2%.
